Rad51 HR inh: Rad51 (human) homologous recombination inhibition; Q06609; hRad51 DNA strand exchange, fluorescence dequenching; inhibition, % at 10 µM; 0.085% of 200,000 active;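 active means inhibition above 40% at the single screening dose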;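 further: 0% = DMSO control wells and 100% = blanks with heterologous ssDNA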
Target sequence (Q06609 whole entry, looked up): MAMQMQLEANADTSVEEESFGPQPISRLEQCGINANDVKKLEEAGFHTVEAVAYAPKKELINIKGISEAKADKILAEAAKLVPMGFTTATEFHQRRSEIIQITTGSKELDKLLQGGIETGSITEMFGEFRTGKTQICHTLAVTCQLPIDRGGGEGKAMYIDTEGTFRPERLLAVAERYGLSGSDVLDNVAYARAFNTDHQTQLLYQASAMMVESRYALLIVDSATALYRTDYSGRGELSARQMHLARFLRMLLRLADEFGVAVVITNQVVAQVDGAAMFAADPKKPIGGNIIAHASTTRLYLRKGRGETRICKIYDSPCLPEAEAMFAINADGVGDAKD
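Material: human Rad51–ssDNA filaments; Probe or stimulus: labelled 47-mer dsDNA for strand exchange; Doses: single 10 µM dose; Incubation: 37 °C 15-min filament assembly, 30-min compound preincubation, 15-min exchange; Technique: FRET fluorescence dequenching, excitation 485 nm, emission 520 nm; Measure: Fluorescence-based percent inhibition, control- and blank-normalised; Benchmarks: plate control and blank wells.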
CHT PAM: human CHT allosteric activation | Q9GZV3 | CHT-expressing cells, membrane potential dye, choline EC20; stronger effect = higher value; LV-AA mutant CHT in HEK293 cells | B-score at 10 µM | 0.49% of 310,000 active;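 active means initial fluorescence not abnormally high and integrated response B-score, plate-corrected, over 3 SD above library mean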
CHT inh: inhibits the human high affinity choline transporter. Q9GZV3. B-score at 10 µM. 0.86% of 310,000 active. CHT-expressing cells, membrane potential dye, choline response; stronger effect = lower value. AID 488975;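 active means B-score over 3 SD under the library average, and starting fluorescence ratio not unusually high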;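 further: choline stimulus applied at its EC90 after an EC20 pre-addition; B-score computed on integrated fluorescence ratio after choline addition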
Cl transport mod: KCC2 (human) Cl- transport modulation. AID 1456. KCC2 cells, thallium flux FluoZin-2 fluorescence. 2.2% of 190,000 active. Q9H2X9. B-score of Tl+ flux slope (higher = more flux/activation; lower = inhibition) at 10 µM;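 active means thallium flux slope and its plate-corrected score both differing from the plate sample mean at a set confidence after two filtering rounds, in either direction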;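 further: slope of fluorescence scaled to starting intensity during 10 to 20 s after thallium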
KCC2 sec1: KCC2 (human) modulation, secondary assay | shares compounds with Cl transport mod | HEK293-KCC2, thallium flux, FluoZin2 fluorescence; stronger effect = higher value | normalised thallium flux (F/F0 slope) at 10 µM | 15% of 3,700 active;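 active means thallium flux slope above the same plate's solvent-only control mean plus 3 SD; inconclusive means the two replicate wells disagree; inactive means no significant difference from solvent-only control wells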
KCC2 bumet counter: thallium flux despite bumetanide block in KCC2 cells, secondary assay 3 | 49% of 3,700 active | AID 1714 | shares compounds with Cl transport mod | normalized thallium flux at 10 µM | HEK293-KCC2 + bumetanide/ouabain, thallium flux FluoZin2; stronger effect = higher value;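 active means thallium entry rate above the same plate's blocked-transporter control wells by more than 3 SD; inconclusive means the two repeat wells disagree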;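 further: raw slope of fluorescence over initial fluorescence between 10 and 20 s after thallium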
KCC2 sec2: KCC2 (human) modulation, second secondary assay. shares compounds with Cl transport mod. HEK293-KCC2, thallium flux FluoZin2 fluorescence; actives lie on both sides; F/F0 rise rate, 10–20 s post-thallium. normalized thallium flux at 10 µM. 23% of 3,700 active;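 active means thallium flux slope more than 3 SD above or below the plate's solvent-only control mean, mostly below; inconclusive means the two repeat wells disagreed; inactive means no significant shift from solvent-only controls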;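 further: raw slope with 0.1% DMSO as baseline and bumetanide as block control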
HEK counter1: parental HEK flux effect, counter-screen; shares compounds with Cl transport mod; HEK293 parental cells, thallium flux FluoZin2, ouabain; baseline-ratio fluorescence slope, 10–20 s after thallium; thallium flux rate (normalised fluorescence) at 10 µM; 46% of 3,700 active; AID 1716;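 active means thallium flux rate significantly above the same plate's solvent-only control wells, beyond their mean plus 3 SD; inconclusive means the two replicate wells gave conflicting results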
KCC2 ouabain: KCC2 (human) modulation, ouabain retest | shares compounds with Cl transport mod | HEK293-KCC2, thallium flux FluoZin2 fluorescence; bidirectional: low = inhibitor, high = activator | raw Tl+ flux slope (below DMSO = inhibition, above = activation) at 10 µM | 48% of 3,700 active | AID 1717;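 active means thallium flux slope beyond 3 SD from same-plate DMSO control mean in most replicates, usually higher, sometimes lower; inconclusive means repeat tests gave conflicting results; inactive means no significant difference from controls in most replicates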;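 further: slope of initial-normalized fluorescence between seconds 10 and 20 after thallium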
HEK293 Tl flux2: parental HEK flux effect, counter-screen 2 | shares compounds with Cl transport mod | HEK293 parental, thallium flux FluoZin-2 fluorescence slope | thallium flux slope at 10 µM | 33% of 3,700 active | AID 1718;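 active means thallium flux slope above the same plate's solvent-control mean plus 3 SD in both duplicate wells; inconclusive means duplicate wells that disagreed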;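 further: run without ouabain in cells lacking the KCC2 cotransporter; slope of fluorescence scaled to its starting value between 10 and 20 s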
Active calls of the source: *; i = inactive; ? = inconclusive; · = no result shown. Hits are enriched below; roughly 2.6% of the tested compounds scored in any of these assays.

SMILES	Rad51 HR inh	CHT PAM	CHT inh	Cl transport mod	KCC2 sec1	KCC2 bumet counter	KCC2 sec2	HEK counter1	KCC2 ouabain	HEK293 Tl flux2
CC1CCCC(C)N1C(=O)Cn1nnc(-c2ccc([N+](=O)[O-])cc2)n1 (stereo not drawn)	·	i	i	·	·	·	·	·	·	·
Cc1ccc(S(=O)(=O)N2CC(O)CC2C(=O)OCC(=O)c2ccccc2Cl)cc1C (stereo not drawn)	-2.5	i	i	-4.15*	?	0.00437	0.0349	0.00386	0.0155*	0.0111
O=C(N/C(=C/c1ccc([N+](=O)[O-])cc1)C(=O)N1CCOCC1)c1ccco1	·	i	i	·	·	·	·	·	·	·
S=c1[nH]nc(-c2ccc3ccccc3n2)n1-c1ccc(Cl)cc1	-1.2	i	i	13.9*	0.00685	0.0321*	0.0432*	0.0295*	0.0368*	0.026*
Cc1ccc(Nc2nc3ccccc3c(=O)s2)cc1	-2.2	i	i	14.2*	0.011*	0.0308*	0.0314	0.0132*	0.0338*	0.0112*
COc1ccc(Cn2nnnc2C(c2ccccn2)N2CCN(c3cc(Cl)ccc3C)CC2)cc1 (stereo not drawn)	-2.5	i	i	-0.59	·	·	·	·	·	·
CN1/C(=C\C(=S)NC(=O)c2cccc(Br)c2)C(C)(C)c2ccccc21	-39.5	i	i	4.61*	0.01	0.0142*	0.0347	?	?	0.0123
CCn1c(SCC(=O)Nc2cc(C)on2)nc2c(c1=O)SCC2	·	i	i	·	·	·	·	·	·	·
O=C(C1CC(=O)N(C2CCCC2)C1)N1CCN(c2ccccc2F)CC1 (stereo not drawn)	2.7	i	i	-1	·	·	·	·	·	·
Oc1ccccc1/C=N/NC(=S)NC1CC2C=CC1C2 (stereo not drawn)	-5.9	i	i	18.3*	?	0.0515*	0.034	0.0249*	0.0307	0.0136*
NNC(=S)NCc1cccnc1	3.0	i	i	0.0236	·	·	·	·	·	·
Cc1c(-c2ccccc2)oc2c(C(=O)OCC(=O)Nc3ccc(C(N)=O)cc3)cccc2c1=O	-1.8	i	i	-4.97*	0.00923	0.00536	0.0329	?	0.0164*	0.0115
CCC(c1nnnn1Cc1cccs1)N1CCN(c2nc3ccccc3s2)CC1 (stereo not drawn)	5.2	i	i	-3.99*	0.00687	0.00412	?	0.00633*	0.0138*	0.0113
Cc1ccc(OCCSc2ncnc3sc(C)c(C)c23)cc1C	·	i	i	·	0.0136*	0.0416*	0.0325	?	?	0.0134*
COc1ccc(-c2nc(Cn3c(SCc4ccc(F)cc4)nc4ccncc43)c(C)o2)cc1OC	-11.7	i	i	-3.52*	0.00827	0.00571	0.0307	?	?	0.0112
COCCCNc1nc(-c2ccc(Cl)cc2)nc2ccccc12	·	i	i	·	·	·	·	·	·	·
Cc1cc(=O)[nH]c(SCC(=O)Nc2ccc(Br)cc2)c1C#N	3.6	i	i	-2.9*	0.00583	0.00368	0.0229*	0.006*	0.0151*	?
O=C(O)CSc1ncnc2sc3c(c12)CCC3	·	i	i	7.81*	0.0159*	0.0348*	0.0307	0.0159*	0.0368*	0.0121*
Cc1ccc(NC(=S)N(Cc2cccs2)Cc2cc3cccc(C)c3[nH]c2=O)cc1	-25.2	i	i	0.57	·	·	·	·	·	·
CCN1C(=O)Nc2cccc3cccc1c23	·	i	i	·	·	·	·	·	·	·
Cc1ccc(-n2c(=S)[nH]c3c(oc4ccccc43)c2=O)cc1C	5.6	i	i	5.69*	0.0171*	0.0398*	0.0297	0.0176*	0.0293*	0.0123*
O=C(Nc1nnc(-c2ccco2)o1)c1ccc(Cl)s1	·	i	i	·	·	·	·	·	·	·
CC1CCCC(NC(=O)COC(=O)Cc2c[nH]c3ccccc23)C1C (stereo not drawn)	-6.0	i	i	-1.41	·	·	·	·	·	·
O=[N+]([O-])c1ccc(NC(=S)NCCc2ccc(F)cc2)cc1	1.8	i	i	-6.09*	0.00691	0.00378	0.0215*	0.00522*	0.0102*	0.008*
Cc1cc(C)cc(NC(=O)c2c(C)nc3ccccn23)c1	-1.5	i	i	·	·	·	·	·	·	·
SMILES	Rad51 HR inh	CHT PAM	CHT inh	Cl transport mod	KCC2 sec1	KCC2 bumet counter	KCC2 sec2	HEK counter1	KCC2 ouabain	HEK293 Tl flux2
Cc1nnc(NC(=O)CCn2cnc3ccccc3c2=O)s1	7.1	i	i	·	·	·	·	·	·	·
Cc1ccc(CCN2CC(C(=O)NCCCN3CCCCC3)CC2=O)cc1 (stereo not drawn)	·	i	i	·	·	·	·	·	·	·
Cc1ccccc1-c1ncc(CN2CCC(CO)(CCCc3ccccc3)CC2)cn1	-3.6	i	i	-1.25	·	·	·	·	·	·
COc1ccc(OC)c(Nc2c3ccccc3nc3ccccc23)c1	·	i	i	·	·	·	·	·	·	·
COc1ccc(CN2CCCCCC2)cc1Br	·	i	i	·	·	·	·	·	·	·
CN(C)c1ccc(C(=O)N/N=C/c2ccccn2)cc1	·	i	i	·	·	·	·	·	·	·
CCn1c(SCC(=O)Nc2ncc(C(F)(F)F)cc2Cl)nnc1-c1cccc(C)c1	-7.4	i	i	-0.734	·	·	·	·	·	·
Cc1ccc2[nH]c3c(c2c1)CN(C)CC3	-2.8	i	i	1.62	·	·	·	·	·	·
COc1cccc(OCC(=O)NNC(=S)Nc2ccc(Cl)cc2Cl)c1	-2.5	i	i	5.54*	0.00738	0.0148*	0.0282	0.0139*	?	0.0139*
Cc1ccccc1-n1c(-c2csc(C)c2C)n[nH]c1=S	7.6	i	i	2.36	·	·	·	·	·	·
CC1CCCCC1NC(=S)NC(=O)c1ccccc1Br (stereo not drawn)	12.9	i	i	22.4*	0.0074	0.00967*	0.0348	0.0143*	0.0272*	0.0152*
O=[N+]([O-])c1ccccc1Sc1nccn1Cc1ccccc1	-5.0	i	i	-4.18*	0.00678	0.0046	0.0326	?	0.0135*	0.0107
CC(C)(C)C1C/C(=C/c2ccccn2)C(=O)/C(=C/c2ccccn2)C1 (stereo not drawn)	-8.6	i	i	-3.41*	0.0106	0.0094*	0.0301	0.0095*	0.0227	?
CCCCC(=O)Nc1ccc(C(=O)N2CCN(C)CC2)cc1	-8.0	i	i	0.052	·	·	·	·	·	·

Screening data (PubChem)
